Source: ChEMBL document CHEMBL3400013, “Synthesis and biological activity evaluation of hydrazone derivatives based on a Tröger's base skeleton” (Bioorg Med Chem, 2015)
Activity calls are given as the source filed them. The calls are words filed in the database; no cut-off is given here.

Experiments:
Candida parapsilosis = experiment: Antifungal activity against Candida parapsilosis up to 200 uM after 24 to 48 hrs by broth microdilution method; type: functional, organism-based
[1] = Cytostatic activity against human HCT116 cells after 72 hrs by MTT assay; type: functional, cell-based; settings: HCT-116, 72 h
Summary of the method: (§1)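 Cells were seeded at 25,000–30,000 per well and pre-incubated for 24 h at 37°C in 5% CO2. Four-fold compound dilutions were added in duplicate and incubated for 72 h. MTT was added for 1–4 h, and formazan was dissolved in 10% aq SDS (pH 5.5) overnight at 37°C. OD was read at 540 nm. IC50 came from dose-response curves, mean ± SD of eight independent experiments.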

CCRF-CEM [2] = experiment: Induction of apoptosis in human CCRF-CEM cells assessed as apoptotic cells at IC50 after 24 hrs by propidium iodide staining-based flow cytometry; type: functional
Summary of the method: (§2)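 Cells were then fixed in 70% ethanol, washed in hypotonic citrate buffer, treated with RNase (50 µg/mL) and stained with propidium iodide. Flow cytometry used a 488 nm laser. Apoptosis was scored as the percentage of particles with propidium content below G0/G1.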

CCRF-CEM [3] = experiment: Induction of apoptosis in human CCRF-CEM cells assessed as inhibition of DNA synthesis at 5 times IC50 after 24 hrs by propidium iodide/BrdU staining by flow cytometry; type: functional; set-up: scale not given: the % may be the effect or the level left
CCRF-CEM [4] = experiment: Cell cycle arrest in human CCRF-CEM cells assessed as accumulation at S phase at IC50 after 24 hrs by propidium iodide staining-based flow cytometry; type: functional; summary of the method: as §2
A549 [5] = experiment: Selectivity index, ratio of IC50 for human MRC5 cells to IC50 for human A549 cells; type: functional
Staphylococcus aureus [6] = experiment: Antimicrobial activity against methicillin-resistant Staphylococcus aureus MRSA 4591 up to 200 uM after 24 to 48 hrs by broth microdilution method; type: functional, organism-based
HCT-116 [7] = experiment: Selectivity index, ratio of IC50 for human MRC5 cells to IC50 for human HCT116 cells; type: functional
Nucleic Acid [8] = experiment: Binding affinity to DNA (unknown origin) assessed as DNA intercalation by UV-visible spectrophotometry in presence of Zn2+; type: nucleic-acid assay
BJ [9] = experiment: Selectivity index, ratio of IC50 for human BJ cells to IC50 for human K562-TAX cells; type: functional
Pseudomonas aeruginosa = experiment: Antimicrobial activity against multidrug-resistant Pseudomonas aeruginosa A/16575 up to 200 uM after 24 to 48 hrs by broth microdilution method; type: functional, organism-based
CCRF-CEM [10] = experiment: Cell cycle arrest in human CCRF-CEM cells assessed as accumulation at G2/M phase at IC50 after 24 hrs by propidium iodide staining-based flow cytometry; type: functional; summary of the method: as §2
BJ [11] = experiment: Selectivity index, ratio of IC50 for human BJ cells to IC50 for human CCRF-CEM cells; type: functional; settings: pooled result: one value given for 2 cell lines, strains, targets or settings
[12] = Metal chelating activity of the compound assessed as formation of Co2+ complex by UV-vis spectrometry; type: physicochemical
K562 [13] = experiment: Cytostatic activity against human K562 cells after 72 hrs by MTT assay; type: functional, cell-based; settings: K562, 72 h; summary of the method: as §1
Candida tropicalis = experiment: Antifungal activity against Candida tropicalis up to 200 uM after 24 to 48 hrs by broth microdilution method; type: functional, organism-based
CCRF-CEM [14] = experiment: Induction of apoptosis in human CCRF-CEM cells assessed as inhibition of RNA synthesis at 5 times IC50 after 24 hrs by propidium iodide/BrU staining by flow cytometry; type: functional; set-up: scale not given: the % may be the effect or the level left
HCT-116 [15] = experiment: Selectivity index, ratio of IC50 for human MRC5 cells to IC50 for human p53-/- HCT116 cells; type: functional
[16] = Metal chelating activity of the compound assessed as formation of Mg2+ complex by UV-vis spectrometry; type: physicochemical
[17] = Metal chelating activity of the compound assessed as formation of Cu2+ complex by UV-vis spectrometry; type: physicochemical
BJ [18] = experiment: Selectivity index, ratio of IC50 for human BJ cells to IC50 for human p53-/- HCT116 cells; type: functional
CCRF-CEM [19] = experiment: Cell cycle arrest in human CCRF-CEM cells assessed as accumulation at S phase at 5 times IC50 after 24 hrs by propidium iodide staining-based flow cytometry; type: functional; summary of the method: as §2
Staphylococcus aureus [20] = experiment: Antimicrobial activity against Staphylococcus aureus CCM 3953 up to 200 uM after 24 to 48 hrs by broth microdilution method; type: functional, organism-based
Nucleic Acid [21] = experiment: Binding affinity to DNA (unknown origin) assessed as DNA intercalation by UV-visible spectrophotometry in presence of Ni2+; type: nucleic-acid assay
CCRF-CEM [22] = experiment: Induction of apoptosis in human CCRF-CEM cells assessed as inhibition of DNA synthesis at IC50 after 24 hrs by propidium iodide/BrdU staining by flow cytometry; type: functional; set-up: scale not given: the % may be the effect or the level left
CCRF-CEM [23] = experiment: Induction of apoptosis in human CCRF-CEM cells assessed as apoptotic cells at 5 times IC50 after 24 hrs by propidium iodide staining-based flow cytometry; type: functional; summary of the method: as §2
Escherichia coli = experiment: Antimicrobial activity against Escherichia coli CCM 3954 up to 200 uM after 24 to 48 hrs by broth microdilution method; type: functional, organism-based
Nucleic Acid [24] = experiment: Binding affinity to DNA (unknown origin) assessed as DNA intercalation by UV-visible spectrophotometry; type: nucleic-acid assay
CCRF-CEM [25] = experiment: Cell cycle arrest in human CCRF-CEM cells assessed as accumulation at G0/G1 phase at 5 times IC50 after 24 hrs by propidium iodide staining-based flow cytometry; type: functional; summary of the method: as §2
Candida albicans = experiment: Antifungal activity against Candida albicans up to 200 uM after 24 to 48 hrs by broth microdilution method; type: functional, organism-based
Nucleic Acid [26] = experiment: Binding affinity to DNA (unknown origin) assessed as DNA intercalation by UV-visible spectrophotometry in presence of Co2+; type: nucleic-acid assay
K562 [27] = experiment: Selectivity index, ratio of IC50 for human MRC5 cells to IC50 for human K562 cells; type: functional
CEM-DNR = experiment: Selectivity index, ratio of IC50 for human MRC5 cells to IC50 for human CEM-DNR cells; type: functional
Pichia kudriavzevii = experiment: Antifungal activity against Candida crusei up to 200 uM after 24 to 48 hrs by broth microdilution method; type: functional, organism-based
Nucleic Acid [28] = experiment: Binding affinity to DNA (unknown origin) assessed as DNA intercalation by UV-visible spectrophotometry in presence of Cu2+; type: nucleic-acid assay
[29] = tested on: Staphylococcus haemolyticus; experiment: Antimicrobial activity against methicillin-resistant Staphylococcus haemolyticus A1/16568 up to 200 uM after 24 to 48 hrs by broth microdilution method; type: functional, organism-based
CCRF-CEM [30] = experiment: Cell cycle arrest in human CCRF-CEM cells assessed as accumulation at G2/M phase at 5 times IC50 after 24 hrs by propidium iodide staining-based flow cytometry; type: functional; summary of the method: as §2
BJ [31] = experiment: Selectivity index, ratio of IC50 for human BJ cells to IC50 for human CEM-DNR cells; type: functional
[32] = Metal chelating activity of the compound assessed as formation of Zn2+ complex by UV-vis spectrometry; type: physicochemical
A549 [33] = experiment: Cytostatic activity against human A549 cells after 72 hrs by MTT assay; type: functional, cell-based; settings: A549, 72 h; summary of the method: as §1
[34] = Metal chelating activity of the compound assessed as formation of Mn2+ complex by UV-vis spectrometry; type: physicochemical
CCRF-CEM [35] = experiment: Cell cycle arrest in human CCRF-CEM cells assessed as accumulation at G0/G1 phase at IC50 after 24 hrs by propidium iodide staining-based flow cytometry; type: functional; summary of the method: as §2

With `O=C(N/N=C/c1cc(F)ccc1O)c1ccc2c3c(ccc2c1)N1Cc2c(ccc4cc(C(=O)N/N=C/c5cc(F)ccc5O)ccc24)N(C3)C1` the Activity (Candida parapsilosis) was “inactive”, the IC50 [1] was 640 nM and the Activity (CCRF-CEM [2]) was 40.42%. The Activity (CCRF-CEM [3]) was 1.54%, the Activity (CCRF-CEM [4]) was 55.45% and the “Ratio IC50” value (A549 [5]) was 33.6. The Activity (Staphylococcus aureus [6]) was “inactive”, the “Ratio IC50” value (HCT-116 [7]) was 64.9 and the Activity (Nucleic Acid [8]) was “Active”. The “Ratio IC50” value (BJ [9]) was 17.6, the Activity (Pseudomonas aeruginosa) was “inactive” and the Activity (CCRF-CEM [10]) was 13.05%. For the same molecule, the “Ratio IC50” value (BJ [11]) was 26.3, the Activity [12] was “Active” and the IC50 (K562 [13]) was 2300 nM. The Activity (Candida tropicalis) was “inactive”, the Activity (CCRF-CEM [14]) was 4.37% and the “Ratio IC50” value (HCT-116 [15]) was 51. For the same molecule, the Activity [16] was “Not Active”, the Activity [17] was “Active” and the “Ratio IC50” value (BJ [18]) was 51. For the same molecule, the Activity (CCRF-CEM [19]) was 42.41%, the Activity (Staphylococcus aureus [20]) was “inactive” and the Activity (Nucleic Acid [21]) was “Active”. The Activity (CCRF-CEM [22]) was 13.69%, the Activity (CCRF-CEM [23]) was 58.01% and the Activity (Escherichia coli) was “inactive”. For the same molecule, the Activity (Nucleic Acid [24]) was “inactive”, the Activity (CCRF-CEM [25]) was 41.1% and the Activity (Candida albicans) was “inactive”. For the same molecule, the Activity (Nucleic Acid [26]) was “Active”, the “Ratio IC50” value (K562 [27]) was 18.1 and the “Ratio IC50” value (CEM-DNR) was 9.8. For the same molecule, the Activity (Pichia kudriavzevii) was “inactive”, the Activity (Nucleic Acid [28]) was “Active” and the Activity [29] was “inactive”. For the same molecule, the Activity (CCRF-CEM [30]) was 16.49%, the “Ratio IC50” value (BJ [31]) was 9.8 and the Activity [32] was “Active”. For the same molecule, the IC50 (A549 [33]) was 1240 nM, the Activity [34] was “Not Active” and the Activity (CCRF-CEM [35]) was 31.5%.
In the case of `O=C(N/N=C/c1cc(O)ccc1O)c1ccc2c3c(ccc2c1)N1Cc2c(ccc4cc(C(=O)N/N=C/c5cc(O)ccc5O)ccc24)N(C3)C1`, the Activity (Candida parapsilosis) is reported as “inactive”, the IC50 [1] is reported as 390 nM and the Activity (CCRF-CEM [2]) is reported as 3.99%. For the same molecule, the Activity (CCRF-CEM [3]) was 55.96%, the Activity (CCRF-CEM [4]) was 44.72% and the “Ratio IC50” value (A549 [5]) was 20.9. For the same molecule, the Activity (Staphylococcus aureus [6]) was “inactive”, the “Ratio IC50” value (HCT-116 [7]) was 9.1 and the Activity (Nucleic Acid [8]) was “Active”. For the same molecule, the “Ratio IC50” value (BJ [9]) was 13.8, the Activity (Pseudomonas aeruginosa) was “inactive” and the Activity (CCRF-CEM [10]) was 17.9%. The “Ratio IC50” value (BJ [11]) was 63.2, the Activity [12] was “Active” and the IC50 (K562 [13]) was 440 nM. For the same molecule, the Activity (Candida tropicalis) was “inactive”, the Activity (CCRF-CEM [14]) was 43.16% and the “Ratio IC50” value (HCT-116 [15]) was 29. For the same molecule, the Activity [16] was “Not Active”, the Activity [17] was “Active” and the “Ratio IC50” value (BJ [18]) was 29. For the same molecule, the Activity (CCRF-CEM [19]) was 58.22%, the Activity (Staphylococcus aureus [20]) was “inactive” and the Activity (Nucleic Acid [21]) was “Active”. For the same molecule, the Activity (CCRF-CEM [22]) was 50.15%, the Activity (CCRF-CEM [23]) was 9.74% and the Activity (Escherichia coli) was “inactive”. The Activity (Nucleic Acid [24]) was “inactive”, the Activity (CCRF-CEM [25]) was 21.32% and the Activity (Candida albicans) was “inactive”. For the same molecule, the Activity (Nucleic Acid [26]) was “Active”, the “Ratio IC50” value (K562 [27]) was 8 and the “Ratio IC50” value (CEM-DNR) was 1.4. For the same molecule, the Activity (Pichia kudriavzevii) was “inactive”, the Activity (Nucleic Acid [28]) was “Active” and the Activity [29] was “inactive”. For the same molecule, the Activity (CCRF-CEM [30]) was 20.46%, the “Ratio IC50” value (BJ [31]) was 1.4 and the Activity [32] was “Active”. For the same molecule, the IC50 (A549 [33]) was 170 nM, the Activity [34] was “Not Active” and the Activity (CCRF-CEM [35]) was 37.38%.
